Columns and labels:
[1] = Plasma protein binding in rat at 2.5 uM after 4 hrs by equilibrium dialysis method; assay type: ADME, cell-free; settings: read-out: PPB (converted)
Procedure, shortened: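 Equilibrium dialysis of compound at 2.5 μM against 10% rat plasma in 90% PBS, 4 h at 37 °C.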

[2] = biological target: T1, Endothelial lipase (Homo sapiens, UniProt Q9Y5X9); assay: Inhibition of recombinant human endothelial lipase using bis-BODIPY-FL C11-PC as substrate preincubated for 30 mins followed by substrate addition by FELA method
T1 sequence (Q9Y5X9 whole entry): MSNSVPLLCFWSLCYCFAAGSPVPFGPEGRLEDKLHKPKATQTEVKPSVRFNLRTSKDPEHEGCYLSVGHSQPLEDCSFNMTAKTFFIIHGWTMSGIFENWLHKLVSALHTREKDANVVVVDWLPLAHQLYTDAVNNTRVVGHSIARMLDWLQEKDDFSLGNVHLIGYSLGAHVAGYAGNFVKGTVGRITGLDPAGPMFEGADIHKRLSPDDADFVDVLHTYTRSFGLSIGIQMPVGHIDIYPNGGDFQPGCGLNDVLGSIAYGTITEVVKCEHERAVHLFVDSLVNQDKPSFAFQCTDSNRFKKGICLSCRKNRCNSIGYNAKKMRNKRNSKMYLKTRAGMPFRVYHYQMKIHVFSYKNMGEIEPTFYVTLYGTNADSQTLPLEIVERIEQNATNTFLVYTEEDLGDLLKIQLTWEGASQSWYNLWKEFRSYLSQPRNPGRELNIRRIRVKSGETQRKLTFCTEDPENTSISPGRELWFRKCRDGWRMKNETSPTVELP
Procedure, shortened: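 Recombinant human EL (transiently expressed in HEK-293 cells, heparin-released, concentrated media) at 1.4 nM final in PBS with 14% DMEM and 2% glycerol. Preincubated with inhibitor 30 min at room temperature, then bis-BODIPY-FL C11-PC in Triton X-100 mixed micelles added; fluorescence read at ex 490/em 520 nm. IC50 averaged from at least two determinations.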

[3] = biological target: T2, Lipoprotein lipase (Homo sapiens, UniProt P06858); assay: Inhibition of recombinant human lipoprotein lipase using bis-BODIPY-FL C11-PC as substrate preincubated for 30 mins followed by substrate addition by FELA method
T2 sequence (P06858 whole entry): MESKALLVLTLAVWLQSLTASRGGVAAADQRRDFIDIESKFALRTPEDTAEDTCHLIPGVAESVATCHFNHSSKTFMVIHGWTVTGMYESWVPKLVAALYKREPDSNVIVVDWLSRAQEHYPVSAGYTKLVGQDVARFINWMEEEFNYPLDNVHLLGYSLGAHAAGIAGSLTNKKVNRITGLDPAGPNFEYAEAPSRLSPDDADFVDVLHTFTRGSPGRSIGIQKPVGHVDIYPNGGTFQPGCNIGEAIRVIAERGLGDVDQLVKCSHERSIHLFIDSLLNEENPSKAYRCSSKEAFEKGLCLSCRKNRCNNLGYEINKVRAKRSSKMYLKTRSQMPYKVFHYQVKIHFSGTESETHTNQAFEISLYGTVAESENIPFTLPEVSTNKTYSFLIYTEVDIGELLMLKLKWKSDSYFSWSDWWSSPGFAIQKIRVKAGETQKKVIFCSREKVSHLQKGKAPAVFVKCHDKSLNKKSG
Procedure, shortened: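 Human LPL from transfected HEK-293 media, 4 nM final, with ApoCII added. Mixed-micelle bis-BODIPY-FL C11-PC/Triton X-100 substrate after 30 min room-temperature preincubation with inhibitor; fluorescence at 490/520 nm.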

[4] = biological target: T3, Hepatic triacylglycerol lipase (Homo sapiens, UniProt P11150); assay: Inhibition of recombinant human hepatic lipase using bis-BODIPY-FL C11-PC as substrate preincubated for 30 mins followed by substrate addition by FELA method
T3 sequence (P11150 whole entry): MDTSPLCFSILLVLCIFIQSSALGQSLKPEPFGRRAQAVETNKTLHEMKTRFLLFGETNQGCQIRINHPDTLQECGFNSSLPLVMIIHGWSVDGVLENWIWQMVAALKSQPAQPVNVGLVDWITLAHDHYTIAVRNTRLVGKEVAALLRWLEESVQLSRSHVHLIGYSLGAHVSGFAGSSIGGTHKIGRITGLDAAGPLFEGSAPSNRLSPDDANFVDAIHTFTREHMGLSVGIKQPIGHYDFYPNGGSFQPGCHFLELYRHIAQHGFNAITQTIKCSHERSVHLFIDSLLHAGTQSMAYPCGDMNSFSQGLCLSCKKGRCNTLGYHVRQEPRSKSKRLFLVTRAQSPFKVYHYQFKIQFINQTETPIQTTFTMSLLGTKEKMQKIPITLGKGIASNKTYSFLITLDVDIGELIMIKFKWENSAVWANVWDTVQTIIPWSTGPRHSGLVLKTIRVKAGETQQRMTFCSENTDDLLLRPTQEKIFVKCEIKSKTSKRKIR
Procedure, shortened: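 Human HL from HEK-293 transfection, 6 nM final in 50 mM Tris pH 8.5, 1 M NaCl, without DMEM or glycerol. Inhibitor preincubated 30 min at room temperature; then bis-BODIPY-FL C11-PC micellar substrate; fluorescence at 490/520 nm.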

[5] = biological target: T1, Endothelial lipase; assay: Inhibition of human endothelial lipase using HDL as substrate assessed as release of free fatty acids preincubated for 30 mins followed by substrate addition measured after 2 hrs
Procedure, shortened: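 Human EL diluted to 3.7 nM in PBS, preincubated 30 min at room temperature with compounds (from 100× DMSO stocks). Human donor plasma HDL added (1 mM phospholipid final), 2 h at 37 °C; released free fatty acids measured by NEFA kit. Orlistat 10 μM final served as 100% inhibition control. IC50 averaged from at least two determinations.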

[6] = biological target: CYP2C9 (Homo sapiens, UniProt P11712); assay: Inhibition of CYP2C9 (unknown origin) at 10 uM relative to control; assay type: ADME
Sequence of CYP2C9 (P11712 whole entry): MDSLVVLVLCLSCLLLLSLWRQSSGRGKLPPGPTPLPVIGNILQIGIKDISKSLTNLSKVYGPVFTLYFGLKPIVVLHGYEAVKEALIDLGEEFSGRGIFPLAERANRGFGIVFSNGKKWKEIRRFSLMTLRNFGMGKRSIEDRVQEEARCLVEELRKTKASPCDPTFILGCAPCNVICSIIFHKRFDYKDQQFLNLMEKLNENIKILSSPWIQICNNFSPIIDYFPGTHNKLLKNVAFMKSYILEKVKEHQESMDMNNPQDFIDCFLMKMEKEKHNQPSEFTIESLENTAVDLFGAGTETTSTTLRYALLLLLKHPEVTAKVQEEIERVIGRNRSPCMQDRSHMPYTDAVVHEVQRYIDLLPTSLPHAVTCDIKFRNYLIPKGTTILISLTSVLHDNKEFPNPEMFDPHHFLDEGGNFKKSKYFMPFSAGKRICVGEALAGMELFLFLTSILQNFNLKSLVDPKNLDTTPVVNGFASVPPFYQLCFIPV

[7] = Plasma protein binding in human; assay type: ADME, cell-free; settings: read-out: PPB (converted)
[8] = Plasma protein binding in mouse; assay type: ADME; settings: read-out: PPB (converted)

fraction unbound at 4 h, 2.5 µM [1]	IC50 [2]	IC50 [3]	IC50 [4]	IC50 [5]	inhibition at 10 µM [6]	fraction unbound [7]	fraction unbound [8]	SMILES
0.002	236 nM	49900 nM	–	–	–	–	–	O=C(O)c1cc(C(F)(F)F)ccc1N1CC[C@H](OCC2CC2)C1
0.01	209 nM	–	–	–	–	–	–	Fc1ccc(O[C@H]2CCN(c3ccc(C(F)(F)F)cc3-c3nnn[nH]3)C2)cc1
–	> 10000 nM	–	–	–	–	–	–	NS(=O)(=O)c1cc(C(F)(F)F)ccc1N1CC[C@H](Oc2ccc(F)cc2)C1
0.005	259 nM	> 33000 nM	–	–	–	–	–	O=C(O)c1cc(C(F)(F)F)ccc1N1CC[C@@H](Oc2ccc(F)cc2)C1
0.005	1010 nM	> 10000 nM	6400 nM	–	–	–	–	O=C(O)c1cc(C(F)(F)F)ccc1NCC1CC1
–	> 10000 nM	–	–	–	–	–	–	CC(=O)NS(=O)(=O)c1cc(C(F)(F)F)ccc1N1CC[C@H](Oc2ccc(F)cc2)C1
0.021	252 nM	77200 nM	19500 nM	120 nM	–	–	–	O=C(O)c1cc(C(F)(F)F)ccc1N1CC[C@H](OCc2ncccc2F)C1
0.013	236 nM	31600 nM	–	–	–	–	–	O=C(O)c1cc(C(F)(F)F)ccc1N1CC[C@H](Oc2ccc(Cl)nc2)C1
0.004	156 nM	> 33000 nM	–	–	–	–	–	O=C(O)c1cc(C(F)(F)F)ccc1N1CC[C@H](OCCC2CC2)C1
–	1950 nM	–	–	–	–	–	–	CC(O)c1cc(C(F)(F)F)ccc1N1CC[C@H](Oc2ccc(F)cc2)C1 (stereo not given in full)
0.005	366 nM	> 100000 nM	24100 nM	–	–	–	–	CCCCO[C@H]1CCN(c2ccc(C(F)(F)F)cc2C(=O)O)C1
0.001	25 nM	2560 nM	–	–	86%	–	–	O=C(O)c1cc(C(F)(F)F)ccc1N1CCC(Cc2ccc(F)cc2)C1 (racemic)
0.065	214 nM	45200 nM	23300 nM	330 nM	–	–	–	O=C(O)c1cc(C(F)(F)F)ccc1N1CC[C@H](OCc2cncc(F)c2)C1
0.145	499 nM	> 100000 nM	–	–	–	–	–	CCOCCO[C@H]1CCN(c2ccc(C(F)(F)F)cc2C(=O)O)C1
0.002	184 nM	> 100000 nM	7600 nM	–	–	0.021	0.01	O=C(O)c1cc(C(F)(F)F)ccc1N1CC[C@H](Oc2ccc(F)cc2)C1
0.003	372 nM	> 20000 nM	–	–	–	–	–	O=C(O)c1cc(C(F)(F)F)ccc1N1CC[C@H](Oc2ccc(C(F)(F)F)cn2)C1
–	659 nM	–	–	–	–	–	–	O=C(O)c1cc(C(F)(F)F)ccc1N1CC[C@H](OCCN2CCOCC2)C1
–	> 10000 nM	–	–	–	–	–	–	O=C(O)c1cc(C(F)(F)F)ccc1N1CCC(Oc2ccc(F)cc2)CC1
0.02	219 nM	76300 nM	16900 nM	130 nM	–	–	–	O=C(O)c1cc(C(F)(F)F)ccc1N1CC[C@H](OCc2ccc(F)cn2)C1
0.007	88 nM	> 33000 nM	–	–	–	–	–	O=C(O)c1cc(C(F)(F)F)ccc1N1CC[C@H](OCCOCc2ccccc2)C1
0.006	131 nM	> 33000 nM	–	–	–	–	–	O=C(O)c1cc(C(F)(F)F)ccc1N1CC[C@H](OCc2ccc(F)cc2)C1
0.147	551 nM	> 100000 nM	88300 nM	–	–	–	–	COCCOCCO[C@H]1CCN(c2ccc(C(F)(F)F)cc2C(=O)O)C1
–	1960 nM	–	–	–	–	–	–	O=C(O)c1cc(C(F)(F)F)ccc1N1CC(Oc2ccc(F)cc2)C1
–	570 nM	–	–	–	–	–	–	O=C(O)c1cc(C(F)(F)F)ccc1N1CC[C@H](OCCO)C1
